ChEMBL document CHEMBL1149827, “Dichapetalin-type triterpenoids and lignans from the aerial parts of Phyllanthus acutissima” (J Nat Prod, 2008)
Converted amounts (≈) assume the structure as drawn.

What was measured:
L1210 = test: Cytotoxicity against mouse L1210 cells; format: functional
P388 = test: Cytotoxicity against mouse P388 cells after 72 hrs by sulforhodamine B assay; format: functional; conditions: P388, 72 h, read-out: ED50 (the source's name)
In short: (§1)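 SRB assay. Samples from […] DMSO stock, final DMSO 0.5%, triplicate, 72 h at 37 °C, 5% CO2. Media: P-388 Fisher's + 5% BCS; KB DMEM + 10% BCS; Col-2, ASK MEM + 10% FBS; MCF-7, Lu-1 MEM + 5% BCS. TCA-fixed, 0.4% SRB stain, dye solubilized in 10 mM trizma base, A515 read. ED50 reported.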

Lu1 = test: Cytotoxicity against human Lu1 cells after 72 hrs by sulforhodamine B assay; format: functional; conditions: Lu1, 72 h, read-out: ED50 (the source's name); in short: as §1
[1] = tested on: Human immunodeficiency virus 1; test: Selectivity index, ratio of IC50 for deltaTat/Rev deffective HIV1 in 1A2 cells to EC50 for deltaTat/Rev deffective HIV1 in 1A2 cells; format: functional
In short: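 Ratio of the XTT IC50 in uninfected 1A2 cells to the syncytium-reduction EC50 against ∆Tat/RevMC99 virus in 1A2 cells.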

[2] = tested on: Human immunodeficiency virus 1; test: Antiviral activity against deltaTat/Rev deffective HIV1 in 1A2 cells assessed as inhibition of metabolic activity in uninfected cells; format: functional; conditions: Human immunodeficiency virus 1, 1A2
In short: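 Uninfected 1A2 cells (same batch), run in parallel with the syncytium assay, with medium in place of virus. Serial dilutions in duplicate wells, 3 days. XTT–phenazine methosulfate added; formazan read at A450 with A650 reference. IC50 is the dose inhibiting 50% of metabolic activity.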

KB = test: Cytotoxicity against human KB cells after 72 hrs by sulforhodamine B assay; format: functional; conditions: read-out: ED50 (the source's name); in short: as §1
[3] = tested on: Human immunodeficiency virus 1; test: Antiviral activity against deltaTat/Rev deffective HIV1 in 1A2 cells assessed as reduction of syncytium formation; format: functional, organism-based; conditions: Human immunodeficiency virus 1, 1A2
In short: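 1A2 cells seeded, then compound added as 2-fold serial dilutions in triplicate. After 1 h preincubation, ∆Tat/RevMC99 virus added. Virus, cell and cytotoxicity control wells; AZT positive control. EC50 is the concentration reducing syncytium formation by 50%.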

Col2 = test: Cytotoxicity against human Col2 cells after 72 hrs by sulforhodamine B assay; format: functional; conditions: Col2, 72 h, read-out: ED50 (the source's name); in short: as §1
MCF7 = test: Cytotoxicity against human MCF7 cells after 72 hrs by sulforhodamine B assay; format: functional; conditions: MCF7, 72 h, read-out: ED50 (the source's name); in short: as §1
[4] = target: Human immunodeficiency virus type 1 reverse transcriptase (Human immunodeficiency virus 1) (UniProt Q72547); test: Inhibition of HIV1 reverse transcriptase at 200 ug/ml
In short: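 Tannin-free samples at final 200 µg/mL in 10% DMSO added to the reaction mix before HIV-1 RT. Control with 10% DMSO only; nevirapine (2 µg/mL) positive control. Duplicate wells averaged, % RT inhibition calculated.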

[5] = Cytotoxicity against rat ASK cells after 72 hrs by sulforhodamine B assay; format: functional; conditions: read-out: ED50 (the source's name); in short: as §1

| SMILES | EC50 [3] [µg/mL] | inhibition [4] [%] | EC90 (L1210) [µg/mL] | EC50 (P388) [µg/mL] | EC50 (Lu1) [µg/mL] | Ratio IC50/EC50 [1] | IC50 [2] [µg/mL] | EC50 (KB) [µg/mL] | EC50 (Col2) [µg/mL] | EC50 (MCF7) [µg/mL] | EC50 [5] [µg/mL] |
| --- | --- | --- | --- | --- | --- | --- | --- | --- | --- | --- | --- |
| C/C(=C\[C@H]1C[C@@H]([C@@H]2CC[C@]34C[C@]23C=C[C@@H]2[C@@]3(C)CC=C5C[C@@H](c6ccccc6)OC[C@]5(C)[C@@H]3C[C@@H](O)[C@]24C)C(=O)O1)CO [DICHAPETALIN A] |  |  | < 0.0001 |  |  |  |  |  |  |  |  |
| CO[C@@]1(C)CO[C@@]2(C=C([C@@H]3CC[C@]45C[C@]34CC[C@@H]3[C@@]4(C)CC=C6C[C@@H](c7ccccc7)OC[C@]6(C)[C@@H]4C[C@@H](O)[C@]35C)C(=O)O2)C1 | 72.9 (≈ 119 µM) | 65.9 |  | 0.4 (≈ 0.651 µM) | > 5 | >1.7 | > 125 | > 5 | > 5 | > 5 | > 5 |
| CO[C@@]1(C)CO[C@@]2(C=C([C@@H]3CC[C@]45C[C@]34CC[C@@H]3[C@@]4(C)CC=C6C[C@@H](c7ccc8c(c7)OCO8)OC[C@]6(C)[C@@H]4C[C@@H](O)[C@]35C)C(=O)O2)C1 | 86.1 (≈ 131 µM) | 55.5 |  | 0.5 (≈ 0.759 µM) | > 5 | >1.5 | > 125 | > 5 | > 5 | > 5 | > 5 |
| Cc1c2ccncc2c(C)c2c1[nH]c1ccccc12 [ELLIPTECINE] |  |  |  | 0.2 (≈ 0.812 µM) | 0.2 (≈ 0.812 µM) |  |  | 0.7 (≈ 2.84 µM) | 0.5 (≈ 2.03 µM) | 0.4 (≈ 1.62 µM) | 0.2 (≈ 0.812 µM) |
| O=C1OCc2cc3cc4c(cc3c(-c3ccc5c(c3)OCO5)c21)OCO4 [TAIWANIN C] | > 125 | 88.2 |  | > 5 | > 5 |  | > 125 | > 5 | > 5 | > 5 | > 5 |
| O=C1OC[C@@H](Cc2ccc3c(c2)OCO3)/C1=C\c1ccc2c(c1)OCO2 [ISOGADIAN] | 34.6 (≈ 98.2 µM) | 39.7 |  | > 5 | > 5 | >3.6 | > 125 | > 5 | > 5 | > 5 | > 5 |
| COc1cc2c(=O)oc3c(OC)c(O)cc4c(=O)oc(c1OC)c2c34 |  |  |  | > 5 | > 5 |  |  | > 5 | > 5 | > 5 | > 5 |
| COc1cc2c(O[C@@H]3OC[C@H](O)[C@H](O)[C@H]3O)c3c(c(-c4ccc5c(c4)OCO5)c2cc1OC)C(=O)OC3 [ACUTISSIMALIGNAN A] | < 3.9 | 10.7 |  | 0.02 (≈ 0.039 µM) | 0.14 (≈ 0.273 µM) | >3.1 | 12.3 (≈ 24 µM) | 0.59 (≈ 1.15 µM) | 0.25 (≈ 0.488 µM) | 0.22 (≈ 0.429 µM) | 2.3 (≈ 4.49 µM) |

Continued, in another order:

| EC50 [3] [µg/mL] | inhibition [4] [%] | SMILES | EC90 (L1210) [µg/mL] | EC50 (P388) [µg/mL] | EC50 (Lu1) [µg/mL] | Ratio IC50/EC50 [1] | IC50 [2] [µg/mL] | EC50 (KB) [µg/mL] | EC50 (Col2) [µg/mL] | EC50 (MCF7) [µg/mL] | EC50 [5] [µg/mL] |
| --- | --- | --- | --- | --- | --- | --- | --- | --- | --- | --- | --- |
| < 3.9 | -0.5 | CO[C@@]1(C)CO[C@@]2(C1)OC(=O)[C@H]([C@@H]1CC[C@]34C[C@]13CC[C@@H]1[C@@]3(C)CC=C5C[C@@H](c6ccc7c(c6)OCO7)OC[C@]5(C)[C@@H]3C[C@@H](O)[C@]14C)[C@H]2O |  | 0.005 (≈ 0.00739 µM) | 3.1 (≈ 4.58 µM) | >8.1 | 31.6 (≈ 46.7 µM) | > 5 | 4.8 (≈ 7.09 µM) | 1.1 (≈ 1.63 µM) | > 5 |
| > 125 | -9.2 | COc1c(O)cc2c(=O)oc3c(O)c(O[C@@H]4O[C@@H](C)[C@H](O)[C@@H](O)[C@H]4O)cc4c(=O)oc1c2c34 |  | > 5 | > 5 |  | > 125 | > 5 | > 5 | > 5 | > 5 |
| 9.9 (≈ 27.8 µM) | 45.4 | COc1cc(/C=C2/C(=O)OC[C@H]2Cc2ccc(O)c(OC)c2)ccc1O [ACUTISSIMALIGNAN B] |  | > 5 | > 5 | 4.9 | 48.2 (≈ 135 µM) | > 5 | > 5 | > 5 | > 5 |
| 15.7 (≈ 24.9 µM) | 51 | COc1c(OC(C)=O)cc2c(=O)oc3c(O)c(O[C@@H]4O[C@@H](C)[C@H](OC(C)=O)[C@@H](OC(C)=O)[C@H]4OC(C)=O)cc4c(=O)oc1c2c34 |  | > 5 | > 5 | 1.6 | 24.9 (≈ 39.5 µM) | > 5 | > 5 | > 5 | > 5 |
